# Laboratory results as given in ChEMBL document CHEMBL4715736, “Identification of anticancer agents based on the thieno[2,3-b]pyridine and 1H-pyrazole molecular scaffolds” (2016).
# How the values were obtained:
# Assay type in all cases: functional
# OVCAR-5 [1] = experiment: Growth inhibition of human OVCAR-5 cells incubated for 48 hrs by sulforhodamine B assay; details: for CC50: read-out: LC50 (the source's name)
# How it was run: (§1)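 NCI DTP 60-line human tumour panel. Dose-response curves were run only for ligands active in the initial 10 µM screen. GI50 (concentration giving 50% of maximal inhibition of proliferation) and TGI (concentration giving total growth inhibition) were derived from these curves.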
# RXF 393 = experiment: Growth inhibition of human RXF 393 cells assessed as cell growth at 1 uM incubated for 48 hrs by sulforhodamine B assay relative to control; details: read-out: Activity
# MDA-MB-435 [2] = experiment: Growth inhibition of human MDA-MB-435 cells assessed as cell growth at 0.01 uM incubated for 48 hrs by sulforhodamine B assay relative to control; details: read-out: Activity
# MCF7 = experiment: Growth inhibition of human MCF7 cells assessed as cell growth at 100 uM incubated for 48 hrs by sulforhodamine B assay relative to control; details: read-out: Activity
# A498 = experiment: Growth inhibition of human A498 cells assessed as cell growth at 100 uM incubated for 48 hrs by sulforhodamine B assay relative to control; details: read-out: Activity
# How it was run: (§2)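 NCI Developmental Therapeutics Program NCI60 panel. Compounds that were active in the 10 µM one-dose screen went on to dose–response testing. Growth at each concentration is expressed relative to untreated control (100%). GI50 (concentration giving 50% of maximal inhibition of proliferation) and TGI (concentration giving total growth inhibition) were derived from the curves.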
# RPMI-8226 = experiment: Growth inhibition of human RPMI-8226 cells assessed as cell growth at 100 uM incubated for 48 hrs by sulforhodamine B assay relative to control; details: read-out: Activity
# NCI-H322M = experiment: Growth inhibition of human NCI-H322M cells incubated for 48 hrs by sulforhodamine B assay; details: for CC50: read-out: LC50 (the source's name)
# How it was run: (§3)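 NCI60 panel at the NCI Developmental Therapeutics Program. Only compounds active in the 10 µM screen went to dose-response testing. GI50, the concentration giving 50% of maximal inhibition of proliferation, and TGI, the concentration giving total growth inhibition, were derived from the dose-response curves.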
# NCI-H23 [3] = experiment: Growth inhibition of human NCI-H23 cells incubated for 48 hrs by sulforhodamine B assay; how it was run: as §3
# CCRF-CEM [4] = experiment: Growth inhibition of human CCRF-CEM cells assessed as cell growth at 100 uM incubated for 48 hrs by sulforhodamine B assay relative to control; details: read-out: Activity; how it was run: as §2
# UACC-257 = experiment: Growth inhibition of human UACC-257 cells incubated for 48 hrs by sulforhodamine B assay; how it was run: as §1
# LOX IMVI = experiment: Growth inhibition of human LOX IMVI cells assessed as cell growth at 0.1 uM incubated for 48 hrs by sulforhodamine B assay relative to control; details: read-out: Activity
# UACC-62 = experiment: Growth inhibition of human UACC-62 cells assessed as cell growth at 0.1 uM incubated for 48 hrs by sulforhodamine B assay relative to control; details: read-out: Activity
# Hs-578T [5] = experiment: Growth inhibition of human Hs-578T cells assessed as cell growth at 0.1 uM incubated for 48 hrs by sulforhodamine B assay relative to control; details: read-out: Activity
# CCRF-CEM [6] = experiment: Growth inhibition of human CCRF-CEM cells incubated for 48 hrs by sulforhodamine B assay; how it was run: as §2
# SW-620 = experiment: Growth inhibition of human SW-620 cells assessed as cell growth at 100 uM incubated for 48 hrs by sulforhodamine B assay relative to control; details: read-out: Activity
# SF-295 = experiment: Growth inhibition of human SF-295 cells assessed as cell growth at 1 uM incubated for 48 hrs by sulforhodamine B assay relative to control; details: read-out: Activity
# NCI-H226 = experiment: Growth inhibition of human NCI-H226 cells incubated for 48 hrs by sulforhodamine B assay; details: for CC50: read-out: LC50 (the source's name); how it was run: as §3
# NCI-H23 [7] = experiment: Growth inhibition of human NCI-H23 cells assessed as cell growth at 100 uM incubated for 48 hrs by sulforhodamine B assay relative to control; details: read-out: Activity
# CAKI-1 = experiment: Growth inhibition of human CAKI-1 cells assessed as cell growth at 0.1 uM incubated for 48 hrs by sulforhodamine B assay relative to control; details: read-out: Activity; how it was run: as §2
# Hs-578T [8] = experiment: Growth inhibition of human Hs-578T cells assessed as cell growth at 100 uM incubated for 48 hrs by sulforhodamine B assay relative to control; details: read-out: Activity
# SF-539 = experiment: Growth inhibition of human SF-539 cells incubated for 48 hrs by sulforhodamine B assay; details: for CC50: read-out: LC50 (the source's name); how it was run: as §1
# OVCAR-5 [9] = experiment: Growth inhibition of human OVCAR-5 cells assessed as cell growth at 100 uM incubated for 48 hrs by sulforhodamine B assay relative to control; details: read-out: Activity
# HCT-15 = experiment: Growth inhibition of human HCT-15 cells assessed as cell growth at 100 uM incubated for 48 hrs by sulforhodamine B assay relative to control; details: read-out: Activity
# KM12 = experiment: Growth inhibition of human KM12 cells assessed as cell growth at 100 uM incubated for 48 hrs by sulforhodamine B assay relative to control; details: read-out: Activity
# MDA-MB-435 [10] = experiment: Growth inhibition of human MDA-MB-435 cells assessed as cell growth at 0.1 uM incubated for 48 hrs by sulforhodamine B assay relative to control; details: read-out: Activity
# SN12C = experiment: Growth inhibition of human SN12C cells assessed as cell growth at 100 uM incubated for 48 hrs by sulforhodamine B assay relative to control; details: read-out: Activity
# PC-3 = experiment: Growth inhibition of human PC-3 cells assessed as cell growth at 1 uM incubated for 48 hrs by sulforhodamine B assay relative to control; details: read-out: Activity
# K562 = experiment: Growth inhibition of human K562 cells assessed as cell growth at 1 uM incubated for 48 hrs by sulforhodamine B assay relative to control; details: read-out: Activity
# BT-549 [11] = experiment: Growth inhibition of human BT-549 cells assessed as cell growth at 100 uM incubated for 48 hrs by sulforhodamine B assay relative to control; details: read-out: Activity
# TK-10 [12] = experiment: Growth inhibition of human TK-10 cells incubated for 48 hrs by sulforhodamine B assay; how it was run: as §1
# TK-10 [13] = experiment: Growth inhibition of human TK-10 cells assessed as cell growth at 100 uM incubated for 48 hrs by sulforhodamine B assay relative to control; details: read-out: Activity
# BT-549 [14] = experiment: Growth inhibition of human BT-549 cells incubated for 48 hrs by sulforhodamine B assay; how it was run: as §2
# SK-MEL-2 [15] = experiment: Growth inhibition of human SK-MEL-2 cells assessed as cell growth at 100 uM incubated for 48 hrs by sulforhodamine B assay relative to control; details: read-out: Activity
# SK-MEL-2 [16] = experiment: Growth inhibition of human SK-MEL-2 cells assessed as cell growth at 0.1 uM incubated for 48 hrs by sulforhodamine B assay relative to control; details: read-out: Activity
# SK-OV-3 = experiment: Growth inhibition of human SK-OV-3 cells assessed as cell growth at 1 uM incubated for 48 hrs by sulforhodamine B assay relative to control; details: read-out: Activity
# [17] = read-out: LC50 (the source's name)
smiles,measurement,setting,value
CCc1cccc(C)c1NC(=O)c1sc2nc3c(cc2c1N)C(=O)CCC3,GI50,OVCAR-5 [1],2.6 µM
same,TGI,OVCAR-5 [1],> 100 µM
same,CC50,OVCAR-5 [1],> 100 µM
same,growth at 1 µM,RXF 393,-12%
same,growth at 0.01 µM,MDA-MB-435 [2],92%
same,growth at 100 µM,MCF7,-1%
same,growth at 100 µM,A498,-16%
same,growth at 100 µM,RPMI-8226,-39%
same,TGI,NCI-H322M,> 100 µM
same,CC50,NCI-H322M,> 100 µM
same,GI50,NCI-H23 [3],0.733 µM
same,LC50 (50% lethal concentration),NCI-H23 [3],> 100 µM
same,TGI,NCI-H23 [3],> 100 µM
same,growth at 100 µM,CCRF-CEM [4],-11%
same,GI50,UACC-257,0.185 µM
same,LC50 (concentration killing 50% of cells),UACC-257,> 100 µM
same,TGI,UACC-257,62.3 µM
same,growth at 0.1 µM,LOX IMVI,93%
same,growth at 0.1 µM,UACC-62,88%
same,growth at 0.1 µM,Hs-578T [5],90%
same,GI50,CCRF-CEM [6],0.346 µM
same,LC50,CCRF-CEM [6],> 100 µM
same,TGI,CCRF-CEM [6],≥ 100 µM
same,growth at 100 µM,SW-620,14%
same,growth at 1 µM,SF-295,5%
same,GI50,NCI-H226,0.182 µM
same,TGI,NCI-H226,> 100 µM
same,CC50,NCI-H226,> 100 µM
same,growth at 100 µM,NCI-H23 [7],14%
same,growth at 0.1 µM,CAKI-1,91%
same,growth at 100 µM,Hs-578T [8],17%
same,GI50,SF-539,0.32 µM
same,CC50,SF-539,> 100 µM
same,growth at 100 µM,OVCAR-5 [9],30%
same,growth at 100 µM,HCT-15,7%
same,growth at 100 µM,KM12,4%
same,growth at 0.1 µM,MDA-MB-435 [10],71%
same,growth at 100 µM,SN12C,-4%
same,growth at 1 µM,PC-3,31%
same,growth at 1 µM,K562,16%
CCc1ccccc1NC(=O)c1sc2nc3c(cc2c1N)C(=O)CCC3,GI50,OVCAR-5 [1],0.0392 µM
same,TGI,OVCAR-5 [1],> 100 µM
same,CC50,OVCAR-5 [1],> 100 µM
same,growth at 100 µM,BT-549 [11],11%
same,growth at 1 µM,RXF 393,-8%
same,growth at 0.01 µM,MDA-MB-435 [2],92%
same,GI50,TK-10 [12],23.2 µM
same,TGI,TK-10 [12],> 100 µM
same,CC50,TK-10 [12]; [17],> 100 µM
same,growth at 100 µM,TK-10 [13],13%
same,growth at 100 µM,MCF7,9%
same,growth at 100 µM,A498,-10%
same,growth at 100 µM,RPMI-8226,-5%
same,TGI,NCI-H322M,> 100 µM
same,CC50,NCI-H322M,> 100 µM
same,growth at 100 µM,CCRF-CEM [4],8%
same,GI50,UACC-257,19.9 µM
same,LC50 (concentration killing 50% of cells),UACC-257,> 100 µM
same,TGI,UACC-257,> 100 µM
same,growth at 0.1 µM,LOX IMVI,95%
same,GI50,BT-549 [14],27.4 µM
same,TGI,BT-549 [14],> 100 µM
same,CC50,BT-549 [14]; [17],> 100 µM
same,growth at 0.1 µM,Hs-578T [5],80%
same,GI50,CCRF-CEM [6],0.328 µM
same,LC50,CCRF-CEM [6],> 100 µM
same,TGI,CCRF-CEM [6],> 100 µM
same,growth at 100 µM,SW-620,12%
same,growth at 1 µM,SF-295,13%
same,GI50,NCI-H226,20.1 µM
same,TGI,NCI-H226,> 100 µM
same,CC50,NCI-H226,> 100 µM
same,growth at 0.1 µM,CAKI-1,90%
same,growth at 100 µM,Hs-578T [8],15%
same,growth at 100 µM,SK-MEL-2 [15],7%
same,GI50,SF-539,0.335 µM
same,TGI,SF-539,2.69 µM
same,CC50,SF-539,> 100 µM
same,growth at 0.1 µM,SK-MEL-2 [16],104%
same,growth at 100 µM,OVCAR-5 [9],7%
same,growth at 100 µM,HCT-15,19%
same,growth at 100 µM,KM12,13%
same,growth at 0.1 µM,MDA-MB-435 [10],29%
same,growth at 100 µM,SN12C,22%
same,growth at 1 µM,SK-OV-3,30%
same,growth at 1 µM,K562,22%
